Reference: ChEMBL document CHEMBL5131524, “Design and Synthesis of Tranylcypromine-Derived LSD1 Inhibitors with Improved hERG and Microsomal Stability Profiles” (ACS Med Chem Lett, 2022)

Columns and labels:
[1] = target: T1, Amine oxidase [flavin-containing] A (Homo sapiens, UniProt P21397); experiment: Inhibition of MAO-A (unknown origin) using tyramine as substrate and measured after 10 mins by peroxidase-coupled reaction method
T1 sequence (P21397 whole entry): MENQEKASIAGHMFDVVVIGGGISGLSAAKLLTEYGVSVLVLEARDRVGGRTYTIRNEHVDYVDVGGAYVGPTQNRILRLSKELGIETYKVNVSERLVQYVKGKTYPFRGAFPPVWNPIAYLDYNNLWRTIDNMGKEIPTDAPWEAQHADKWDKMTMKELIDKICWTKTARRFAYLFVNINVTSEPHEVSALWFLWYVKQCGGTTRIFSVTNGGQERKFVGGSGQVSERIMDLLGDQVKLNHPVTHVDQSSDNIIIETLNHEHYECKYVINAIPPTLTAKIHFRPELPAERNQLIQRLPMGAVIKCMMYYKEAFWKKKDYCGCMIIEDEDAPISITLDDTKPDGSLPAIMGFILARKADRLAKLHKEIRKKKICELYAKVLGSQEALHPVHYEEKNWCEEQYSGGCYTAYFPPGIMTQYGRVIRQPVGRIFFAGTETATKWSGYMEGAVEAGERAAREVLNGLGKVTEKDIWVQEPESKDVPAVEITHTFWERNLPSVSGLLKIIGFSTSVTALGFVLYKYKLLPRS

[2] = target: T2, Amine oxidase [flavin-containing] B (Homo sapiens, UniProt P27338); experiment: Inhibition of MAO-B (unknown origin) using tyramine as substrate and measured after 10 mins by peroxidase-coupled reaction method
T2 sequence (P27338 whole entry): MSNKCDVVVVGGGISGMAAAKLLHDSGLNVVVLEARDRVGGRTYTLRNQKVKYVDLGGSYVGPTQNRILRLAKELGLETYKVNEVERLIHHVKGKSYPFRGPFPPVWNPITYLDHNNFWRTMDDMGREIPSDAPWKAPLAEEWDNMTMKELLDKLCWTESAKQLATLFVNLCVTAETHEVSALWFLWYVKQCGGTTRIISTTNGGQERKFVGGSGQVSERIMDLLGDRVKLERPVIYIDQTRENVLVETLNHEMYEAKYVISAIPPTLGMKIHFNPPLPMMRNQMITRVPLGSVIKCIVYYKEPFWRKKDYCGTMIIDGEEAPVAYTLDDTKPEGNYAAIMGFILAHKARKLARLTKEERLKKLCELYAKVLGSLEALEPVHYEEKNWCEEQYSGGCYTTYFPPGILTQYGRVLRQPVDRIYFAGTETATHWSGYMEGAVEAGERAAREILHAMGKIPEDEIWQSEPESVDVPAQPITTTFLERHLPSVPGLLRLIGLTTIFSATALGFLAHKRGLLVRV

[3] = Metabolic stability in human liver microsomes assessed as compound remaining and measured after 60 mins in presence of beta-NADPH by liquid chromatography tandem mass spectrometry analysis; format: ADME, Microsome; details: read-out: Stability
Method in brief: (§1)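 Percent of compound remaining after 60 min incubation with liver microsomes of each species (human, rat, mouse). Values are the mean of three independent experiments.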

[4] = Metabolic stability in mouse liver microsomes assessed as compound remaining and measured after 60 mins in presence of beta-NADPH by liquid chromatography tandem mass spectrometry analysis; format: ADME, Microsome; details: read-out: Stability; method in brief: as §1
[5] = Metabolic stability in rat liver microsomes assessed as compound remaining and measured after 60 mins in presence of beta-NADPH by liquid chromatography tandem mass spectrometry analysis; format: ADME, Microsome; details: read-out: Stability; method in brief: as §1
[6] = target: hERG (KCNH2) (Homo sapiens, UniProt Q12809); experiment: Inhibition of human ERG expressed in human HEK293 cells at 10 uM for 2 mins by whole-cell patch-clamp system; format: toxicity, cell-based; details: HEK293 cells expressing human ERG
Method in brief: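 hERG inhibition was measured by automated patch clamp in HEK293 cells expressing hERG. Values are the mean of three independent experiments.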

[7] = Tmax in ICR mouse serum at 10 mg/kg, ip; format: ADME, organism-based
Method in brief: (§2)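 Single intraperitoneal injection, 10 mg/5 mL per kilogram, to male ICR mice aged eight weeks (n = 3). Serum concentration–time profiles were measured, giving AUC0–∞ […], Cmax, Tmax and serum half-life.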

[8] = AUC (0-infinity) in ICR mouse at 10 mg/kg, ip; format: ADME, organism-based; parameters: time infinity, dose 10 mg/kg, route ip; details: in vivo; method in brief: as §2
[9] = Cmax in ICR mouse serum at 10 mg/kg, ip; format: ADME, organism-based; parameters: dose 10 mg/kg, route ip; method in brief: as §2
[10] = Half life in ICR mouse serum at 10 mg/kg, ip; format: ADME, organism-based; method in brief: as §2

Chain of hERG (KCNH2) (Q12809 whole entry): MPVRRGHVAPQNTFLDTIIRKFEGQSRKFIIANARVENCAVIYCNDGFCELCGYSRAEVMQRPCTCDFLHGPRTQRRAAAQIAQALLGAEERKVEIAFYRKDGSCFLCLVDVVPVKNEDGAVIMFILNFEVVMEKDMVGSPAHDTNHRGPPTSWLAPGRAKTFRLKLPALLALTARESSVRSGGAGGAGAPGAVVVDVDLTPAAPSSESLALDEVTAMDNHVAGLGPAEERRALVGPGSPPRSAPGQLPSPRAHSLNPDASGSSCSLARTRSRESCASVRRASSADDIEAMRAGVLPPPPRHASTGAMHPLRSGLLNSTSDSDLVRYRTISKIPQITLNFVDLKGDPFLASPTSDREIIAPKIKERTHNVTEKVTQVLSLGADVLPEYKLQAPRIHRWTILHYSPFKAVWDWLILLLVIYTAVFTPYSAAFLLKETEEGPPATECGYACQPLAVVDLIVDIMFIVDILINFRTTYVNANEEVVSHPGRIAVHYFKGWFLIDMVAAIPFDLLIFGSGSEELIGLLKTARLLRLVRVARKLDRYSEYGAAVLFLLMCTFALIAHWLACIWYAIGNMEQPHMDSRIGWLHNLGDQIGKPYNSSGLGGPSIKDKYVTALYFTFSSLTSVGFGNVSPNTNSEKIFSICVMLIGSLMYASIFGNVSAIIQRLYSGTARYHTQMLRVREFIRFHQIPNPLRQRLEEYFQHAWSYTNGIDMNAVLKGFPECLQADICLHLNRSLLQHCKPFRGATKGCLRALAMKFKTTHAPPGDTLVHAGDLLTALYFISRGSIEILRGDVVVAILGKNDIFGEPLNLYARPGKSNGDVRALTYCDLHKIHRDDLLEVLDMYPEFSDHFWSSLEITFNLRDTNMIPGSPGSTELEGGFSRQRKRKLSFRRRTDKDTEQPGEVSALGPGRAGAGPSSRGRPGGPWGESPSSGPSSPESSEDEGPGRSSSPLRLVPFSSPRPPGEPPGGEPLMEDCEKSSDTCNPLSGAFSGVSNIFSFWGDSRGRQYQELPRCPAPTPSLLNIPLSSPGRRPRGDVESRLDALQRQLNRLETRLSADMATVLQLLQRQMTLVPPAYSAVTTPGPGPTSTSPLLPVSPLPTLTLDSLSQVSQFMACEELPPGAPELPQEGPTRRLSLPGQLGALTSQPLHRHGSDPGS

O=C(CN[C@@H]1C[C@H]1c1cc(F)cc(F)c1OCc1cccnc1F)N1CCC2(CCNC2)CC1
Ki [1]: > 250 µM
Ki [2]: > 250 µM
remaining at 1 h [3]: 45%
remaining at 1 h [4]: 73%
remaining at 1 h [5]: 55%

COCCN1CCN(C(=O)CNC2CC2c2cc(F)cc(F)c2OCc2cnn(C)c2)CC1 (configuration not stated)
inhibition at 2 min, 10 µM [6]: 14%

COCCN1CCN(C(=O)CNC2CC2c2cc(F)cc(F)c2OCc2ccccc2)CC1 (configuration not stated)
inhibition at 2 min, 10 µM [6]: 50%

COCCN1CCN(C(=O)CNC2CC2c2cc(F)cc(F)c2OCCc2ccc(F)cc2)CC1 (configuration not stated)
inhibition at 2 min, 10 µM [6]: > 100%

O=C(CNC1CC1c1cc(F)cc(F)c1OCc1cccnc1F)N1CCC(N2CC3CCC(C2)N3)CC1 (configuration not stated)
remaining at 1 h [3]: 0%
remaining at 1 h [4]: 25%
remaining at 1 h [5]: 24%
inhibition at 2 min, 10 µM [6]: 23%

COCCN1CCN(C(=O)CNC2CC2c2cc(F)cc(F)c2OCc2cc[nH]n2)CC1 (configuration not stated)
inhibition at 2 min, 10 µM [6]: 8%

O=C(CNC1CC1c1cc(F)cc(F)c1OCc1cccnc1F)N1CCC2(CCCN2)CC1 (configuration not stated)
remaining at 1 h [3]: 41%
remaining at 1 h [4]: 42%
remaining at 1 h [5]: 20%
inhibition at 2 min, 10 µM [6]: 62%

COCCN1CCN(C(=O)CNC2CC2c2cc(F)cc(F)c2OCc2cccnc2F)CC1 (configuration not stated)
inhibition at 2 min, 10 µM [6]: 21%

O=C(CNC1CC1c1cc(F)cc(F)c1OCc1cccnc1F)N1CCC2(CCNC2)CC1 (configuration not stated)
remaining at 1 h [3]: 44%
remaining at 1 h [4]: 73%
remaining at 1 h [5]: 56%
inhibition at 2 min, 10 µM [6]: 10%

O=C(CNC1CC1c1cc(F)cc(F)c1OCc1cccnc1F)N1CCC(N2CC3CCC(C2)O3)CC1 (configuration not stated)
remaining at 1 h [3]: 0%
remaining at 1 h [4]: 0%
remaining at 1 h [5]: 0%
inhibition at 2 min, 10 µM [6]: 32%

COCCN1CCN(C(=O)CNC2CC2c2cc(F)cc(F)c2OCc2ccnc(F)c2)CC1 (configuration not stated)
inhibition at 2 min, 10 µM [6]: 46%

COCCN1CCN(C(=O)CNC2CC2c2cc(F)cc(F)c2OCCc2ccccc2)CC1 (configuration not stated)
inhibition at 2 min, 10 µM [6]: 76%

O=C(CN[C@H]1C[C@@H]1c1cc(F)cc(F)c1OCc1cccnc1F)N1CCC2(CCNC2)CC1
Tmax [7]: 30 min
Ki [1]: > 250 µM
Ki [2]: > 250 µM
remaining at 1 h [3]: 38%
remaining at 1 h [4]: 62%
remaining at 1 h [5]: 62%
AUC(0-inf) [8]: 5.09 µM·h
Cmax [9]: 3030 nM
half-life [10]: 234 min

CN1CCN(C(=O)CNC2CC2c2cc(F)cc(F)c2OCc2ccccc2)CC1 (racemic)
Tmax [7]: 15 min
AUC(0-inf) [8]: 0.98 µM·h
Cmax [9]: 960 nM
inhibition at 2 min, 10 µM [6]: 51%
half-life [10]: 57 min
